Active and inactive are the calls of the source. No cut-off for these calls is given here.
Tests used:
[1] = tested on: HepG2; test: Cytotoxicity against human HepG2 cells assessed as growth inhibition after 48 hrs by MTT assay; assay type: functional, cell-based; conditions: HepG2, 48 h
Procedure, shortened: (§1)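 K562 (RPMI-1640) or HepG-2 (DMEM) cells in 10% FBS with penicillin/streptomycin at 37 °C, 5% CO₂. Seeded at 1.5×10^5 cells/mL and treated 48 h at various concentrations. MTT (5 mg/mL) added for 4 h, formazan dissolved in DMSO, absorbance read at 490 nm. IC50 reported.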

[2] = tested on: DNA; test: Binding affinity to calf thymus DNA by fluorescence spectroscopic analysis; assay type: nucleic-acid assay; conditions: Bos taurus
Procedure, shortened: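 Compound at 50 μM final in Tris–HCl buffer pH 7.0 (10 mM Tris, 10 mM NaCl), titrated with ct DNA at 0 to 6 μM final. Emission excited at 420 nm with a xenon arc lamp. Quenching constant Kq derived from a Stern–Volmer plot, F0/F = 1 + Kq[Q].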

[3] = tested on: K562; test: Cytotoxicity against human K562 cells assessed as growth inhibition after 48 hrs by MTT assay; assay type: functional, cell-based; conditions: K562, 48 h; procedure, shortened: as §1
[4] = molecular target: T1, DNA topoisomerase 1 (Homo sapiens) (UniProt P11387); test: Inhibition of human recombinant DNA topoisomerase-1 assessed as relaxation of pBR322 DNA at 25 uM after 30 mins by agarose gel electrophoresis
T1 sequence (whole entry): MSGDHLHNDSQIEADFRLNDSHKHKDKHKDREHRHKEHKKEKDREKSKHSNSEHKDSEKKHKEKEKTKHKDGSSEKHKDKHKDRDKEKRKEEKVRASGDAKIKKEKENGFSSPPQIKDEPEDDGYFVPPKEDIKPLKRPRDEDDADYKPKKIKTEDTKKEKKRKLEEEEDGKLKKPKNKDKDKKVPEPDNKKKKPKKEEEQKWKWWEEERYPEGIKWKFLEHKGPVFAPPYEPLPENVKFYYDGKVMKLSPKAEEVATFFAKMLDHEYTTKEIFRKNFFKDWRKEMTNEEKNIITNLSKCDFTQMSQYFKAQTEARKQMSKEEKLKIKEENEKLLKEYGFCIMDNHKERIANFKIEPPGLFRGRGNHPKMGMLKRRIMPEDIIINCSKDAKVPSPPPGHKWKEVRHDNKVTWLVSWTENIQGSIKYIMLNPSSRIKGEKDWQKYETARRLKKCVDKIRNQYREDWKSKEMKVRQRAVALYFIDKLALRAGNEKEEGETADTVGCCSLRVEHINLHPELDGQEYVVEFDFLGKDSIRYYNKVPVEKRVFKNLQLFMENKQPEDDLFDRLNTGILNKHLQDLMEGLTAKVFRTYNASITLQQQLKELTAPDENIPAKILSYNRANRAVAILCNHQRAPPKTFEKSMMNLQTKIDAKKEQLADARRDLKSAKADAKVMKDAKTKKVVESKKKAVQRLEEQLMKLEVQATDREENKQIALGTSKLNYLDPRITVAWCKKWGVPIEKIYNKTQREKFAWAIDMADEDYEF

[5] = tested on: K562; test: Induction of apoptosis in human K562 cells after 48 hrs by annexin V-FITC/propidium iodide staining-based flow cytometric analysis; assay type: functional, cell-based
[6] = tested on: DNA; test: Effect on calf thymus DNA conformation at 40 to 80 uM by CD spectra analysis; assay type: nucleic-acid assay; conditions: Bos taurus
Procedure, shortened: (§2)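 CD spectra of ct DNA (40 μM) with compound at 0, 40 or 80 μM, in 10 mM Tris/10 mM NaCl pH 7.0, at room temperature in a 0.1 cm quartz cell. Each spectrum is the average of three scans with the buffer scan subtracted.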

[7] = tested on: K562; test: Induction of apoptosis in human K562 cells assessed as late apoptotic cells at 1 uM after 48 hrs by annexin V-FITC/propidium iodide staining-based flow cytometric analysis (reference value: 1.22%); assay type: functional
[8] = tested on: K562; test: Induction of apoptosis in human K562 cells assessed as caspase-3 cleavage at 2.5 uM after 48 hrs by Western blot analysis; assay type: functional, cell-based
Procedure, shortened: (§3)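 K562 cells in 6 cm dishes treated 48 h at several concentrations, then lysed on ice 0.5 h and spun at 20,000g. Protein measured by BCA, run on 15% SDS-PAGE and transferred to PVDF. Membrane blocked in 5% BSA/TBS with Na₃VO₄ and NaF, primary antibody 2 h at room temperature, chemiluminescent detection of cleaved caspase-3/7/9, BAX and BCL-XL.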

[9] = tested on: K562; test: Induction of apoptosis in human K562 cells assessed as activation of caspase-9 after 48 hrs by Western blot analysis; assay type: functional, cell-based; procedure, shortened: as §3
[10] = tested on: K562; test: Induction of apoptosis in human K562 cells assessed as early apoptotic cells at 2.5 uM after 48 hrs by annexin V-FITC/propidium iodide staining-based flow cytometric analysis (reference value: 2.1%); assay type: functional
[11] = tested on: K562; test: Induction of apoptosis in human K562 cells assessed as early apoptotic cells at 1 uM after 48 hrs by annexin V-FITC/propidium iodide staining-based flow cytometric analysis (reference value: 2.1%); assay type: functional
[12] = tested on: K562; test: Induction of apoptosis in human K562 cells assessed as caspase-7 cleavage at 2.5 uM after 48 hrs by Western blot analysis; assay type: functional, cell-based; procedure, shortened: as §3
[13] = tested on: K562; test: Induction of apoptosis in human K562 cells assessed as late apoptotic cells at 2.5 uM after 48 hrs by annexin V-FITC/propidium iodide staining-based flow cytometric analysis (reference value: 1.22%); assay type: functional
[14] = tested on: K562; test: Induction of apoptosis in human K562 cells assessed as increase in Bax level at 2.5 uM after 48 hrs by Western blot analysis; assay type: functional, cell-based; procedure, shortened: as §3
[15] = tested on: K562; test: Induction of apoptosis in human K562 cells assessed as early apoptotic cells at 0.5 uM after 48 hrs by annexin V-FITC/propidium iodide staining-based flow cytometric analysis (reference value: 2.1%); assay type: functional
[16] = tested on: DNA; test: Binding affinity to calf thymus DNA after 5 mins by UV-vis absorption spectroscopic analysis; assay type: nucleic-acid assay; conditions: Bos taurus
Procedure, shortened: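 ct DNA (purity A260:A280 1.86; concentration per mole phosphate from ε260 6600 M⁻¹ cm⁻¹) titrated into 50 μM compound in 10 mM Tris, 10 mM NaCl, pH 7.0. DNA 0–10 μM. Incubated 5 min, UV-vis absorption recorded in a 1.0 cm quartz cell. Kb taken as the slope-to-intercept ratio of [DNA]/(εa−εf) plotted against [DNA].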

[17] = tested on: K562; test: Induction of apoptosis in human K562 cells assessed as late apoptotic cells at 0.5 uM after 48 hrs by annexin V-FITC/propidium iodide staining-based flow cytometric analysis (reference value: 1.22%); assay type: functional
[18] = tested on: K562; test: Induction of apoptosis in human K562 cells assessed as decrease in BCL-XL level at 2.5 uM after 48 hrs by Western blot analysis; assay type: functional, cell-based; procedure, shortened: as §3
[19] = tested on: DNA; test: Binding affinity to calf thymus DNA at 40 to 80 uM by CD spectra analysis; assay type: nucleic-acid assay; conditions: Bos taurus; procedure, shortened: as §2

Kq [2] | Compound | IC50 [1] [µM] | IC50 [3] [µM] | further results
1.11 ×10⁵ /M | COc1cc(C)c2nc3cc(Cl)ccc3c(NCc3ccccc3)c2c1 | 6.05 | 3.09 | –
6.22 ×10⁴ /M | Cc1cccc2c(NCc3ccccc3)c3ccccc3nc12 | 3.64 | 4.86 | inhibition [4]: Active
< 1 ×10⁴ /M | O=C(Nc1c2ccccc2nc2ccccc12)c1ccccc1 | > 50 | > 50 | –
3.5 ×10⁵ /M | COc1ccc2nc3ccccc3c(NCc3ccccc3)c2c1 | 0.89 | 0.54 | Activity [5]: Dose-dependent effect; inhibition [4]: Active; Activity [6]: inactive; Activity [7]: 18.42%; Activity [8]: Active; Activity [9]: Dose-dependent effect; Activity [10]: 40.44%; Activity [11]: 37.09%; Activity [12]: Active; Activity [13]: 32.71%; Activity [14]: Active; Activity [15]: 7.23%; Kb [16]: 1.42 ×10⁵ /M; Activity [17]: 2%; Activity [18]: Active; Activity [19]: Active
1.19 ×10⁵ /M | COc1ccc2nc3cc(Cl)ccc3c(NCCc3ccccc3)c2c1 | 2.19 | 0.65 | –
1.05 ×10⁵ /M | COc1ccc2nc3cc(Cl)ccc3c(NCCCc3ccccc3)c2c1 | 3.26 | 2.2 | –
< 1 ×10⁴ /M | c1ccc(COc2c3ccccc3nc3ccccc23)cc1 | > 50 | > 50 | –
– | Cc1ccc(NC(=O)c2ccc(CN3CCN(C)CC3)cc2)cc1Nc1nccc(-c2cccnc2)n1 [IMATINIB] | – | 0.47 | –
1.97 ×10⁵ /M | COc1ccc2nc3cc(Cl)ccc3c(NCc3ccccc3)c2c1 | 1.4 | 0.65 | –
3.71 ×10⁴ /M | c1ccc(CNc2c3ccccc3nc3ccccc23)cc1 | 6.07 | 5.24 | inhibition [4]: Active
1.33 ×10⁴ /M | Clc1ccc2c(NCc3ccccc3)c3ccccc3nc2c1 | 11.6 | 9.24 | –
– | COc1cc2c(c(OC)c1OC)-c1ccc(OC)c(=O)cc1[C@@H](NC(C)=O)CC2 [COLCHICINE] | 1.8 | – | –

From ChEMBL document CHEMBL2407048, “Novel synthetic acridine derivatives as potent DNA-binding and apoptosis-inducing antitumor agents” (Bioorg Med Chem, 2013)
